Results taken from publication PMC10784704 (The Journal of Biological Chemistry, 2023).

T1: neutrophil elastase (NE) (Homo sapiens, UniProt P08246)
T1 sequence (P08246 30-267): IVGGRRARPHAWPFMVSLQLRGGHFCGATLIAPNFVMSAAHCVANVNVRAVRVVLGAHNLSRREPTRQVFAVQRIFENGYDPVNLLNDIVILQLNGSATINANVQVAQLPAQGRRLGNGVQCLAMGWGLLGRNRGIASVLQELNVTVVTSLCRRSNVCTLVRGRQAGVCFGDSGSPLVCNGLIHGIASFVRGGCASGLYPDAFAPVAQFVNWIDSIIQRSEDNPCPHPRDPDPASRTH


Molecular target: T1, neutrophil elastase (NE)
Assay: Longitudinal NE digestion of rCBG and asialo-rCBG
Type: in vitro ADME
Conditions: rCBG/NE 25:1 (w/w), on ice, 480 s incubation period; trypsin digest, LC-MS/MS
Method in brief: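 Recombinant CBG, native or desialylated with neuraminidase A (40 U, overnight, 37 °C), digested with NE at 25:1 (w/w) on ice for 15, 30, 60, 120, 240 and 480 s. Stopped with 1 mM PMSF (8 min, ice), reduced with DTT, alkylated with IAA, and trypsin-digested at 20:1 (w/w) overnight at 37 °C. LC-MS/MS tracked intact and cleaved RCL peptides (unoccupied, sialo- and asialo-O-glycosylated). Mean + SD, n = 3.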

| Molecule | Effect of Thr345 O-glycans on NE proteolysis reaction |
| --- | --- |
| rCBG: Polyhistidine-tagged recombinant human CBG expressed in HEK293 cells (Sino Biological) (protein, UniProt P08185 23-405, looked up, polyhistidine tag) Corticosteroid-binding …: MDPNAAYVNMSNHHRGLASANVDFAFSLYKHLVALSPKKNIFISPVSISMALAMLSLGTCGHTRAQLLQGLGFNLTERSETEIHQGFQHLHQLFAKSDTSLEMTMGNALFLDGSLELLESFSADIKHYYESEVLAMNFQDWATASRQINSYVKNKTQGKIVDLFSGLDSPAILVLVNYIFFKGTWTQPFDLASTREENFYVDETTVVKVPMMLQSSTISYLHDSELPCQLVQMNYVGNGTVFFILPDKGKMNTVIAALSRDTINRWSAGLTSSQVDLYIPKVTISGVYDLGDVLEEMGIADLFTNQANFSRITQDAQLKSSKVVHKAVLQLNEEGVDTAGSTGVTLNLTSKPIILRFNQPFIIMIFDHFTWSSLFLARVMNPV | strongly inhibit |
| asialo-rCBG: sialic acid-deficient glycoform of rCBG generated through exhaustive sialidase (neuraminidase A) treatment (protein, UniProt P08185 23-405, looked up, His tag; desialylated by neuraminidase) Corticosteroid-binding …: MDPNAAYVNMSNHHRGLASANVDFAFSLYKHLVALSPKKNIFISPVSISMALAMLSLGTCGHTRAQLLQGLGFNLTERSETEIHQGFQHLHQLFAKSDTSLEMTMGNALFLDGSLELLESFSADIKHYYESEVLAMNFQDWATASRQINSYVKNKTQGKIVDLFSGLDSPAILVLVNYIFFKGTWTQPFDLASTREENFYVDETTVVKVPMMLQSSTISYLHDSELPCQLVQMNYVGNGTVFFILPDKGKMNTVIAALSRDTINRWSAGLTSSQVDLYIPKVTISGVYDLGDVLEEMGIADLFTNQANFSRITQDAQLKSSKVVHKAVLQLNEEGVDTAGSTGVTLNLTSKPIILRFNQPFIIMIFDHFTWSSLFLARVMNPV | strongly inhibit |
